ChEMBL document CHEMBL2169875, “Designing allosteric regulators of thrombin. Monosulfated benzofuran dimers selectively interact with Arg173 of exosite 2 to induce inhibition” (J Med Chem, 2012)
Activity calls are given as the source filed them. No cut-off for these calls is given here.

Assays:
Homo sapiens [1] = species: Homo sapiens; assay: Binding affinity to human antithrombin by spectrofluorometric analysis
[2] = Inhibition of wild type human plasma alpha-thrombin assessed as spectrozyme TH hydrolysis after 10 mins in absence of exosite 1 ligand HirP
Procedure, shortened: (§1)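 Buffer was 20 mM Tris-HCl pH 7.4, 100 mM NaCl, 2.5 mM CaCl2, 0.1% PEG 8000. After 10 min, Spectrozyme TH was added and A405 read. Apparent IC50 and efficacy came from a logistic fit with all parameters floating.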

[3] = Inhibition of wild type human plasma alpha-thrombin assessed as spectrozyme TH hydrolysis after 10 mins in presence of 10 uM exosite 2 ligand H8; assay type: cell-free; procedure, shortened: as §1
[4] = Inhibition of wild type human plasma alpha-thrombin assessed as spectrozyme TH hydrolysis after 10 mins by spectrophotometric analysis in absence of exosite 2 ligand UFH; procedure, shortened: as §1
[5] = Partial competitive inhibition of wild type human plasma alpha-thrombin assessed as spectrozyme TH hydrolysis after 10 mins in presence of 48 uM exosite 2 ligand UFH; assay type: cell-free; procedure, shortened: as §1
[6] = Inhibition of wild type human plasma alpha-thrombin assessed as spectrozyme TH hydrolysis after 10 mins in absence of exosite 2 ligand FibP; procedure, shortened: as §1
[7] = Inhibition of recombinant thrombin Lys235Ala mutant expressed in BHK cells assessed as spectrozyme TH hydrolysis after 10 mins; assay type: cell-based
Procedure, shortened: (§2)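 Recombinant thrombins (wild type or Ala mutants) made as prothrombin-1 in BHK cells, purified by HPC4 immunoaffinity, activated, and active-site titrated. About 5 nM enzyme was incubated 10 min at 25 °C with inhibitor in 20 mM Tris-HCl pH 7.4, 100 mM NaCl, 2.5 mM CaCl2, 0.1% PEG 8000. Spectrozyme TH was then added, and the initial A405 rate was read. The dose-response of fractional residual activity was fitted to a logistic equation for IC50, Hill slope and efficacy.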

[8] = Inhibition of wild type human plasma alpha-thrombin assessed as spectrozyme TH hydrolysis after 10 mins in absence of exosite 2 ligand H8; procedure, shortened: as §1
BHK = assay: Inhibition of recombinant thrombin Arg93,97,101Ala mutant expressed in BHK cells assessed as spectrozyme TH hydrolysis at 0.25 to 12.5 mM after 10 mins; assay type: cell-based
[9] = Inhibition of recombinant thrombin Arg93,97,101Ala mutant expressed in BHK cells assessed as spectrozyme TH hydrolysis after 10 mins; assay type: cell-based; procedure, shortened: as §2
Homo sapiens [10] = species: Homo sapiens; assay: Inhibition of wild type human plasma alpha-thrombin assessed as spectrozyme TH hydrolysis after 10 mins in presence of exosite 1 ligand HirP; assay type: cell-free; procedure, shortened: as §1
[11] = Inhibition of wild type human plasma alpha-thrombin assessed as spectrozyme TH hydrolysis after 10 mins in presence of 6.5 uM exosite 2 ligand FibP; assay type: cell-free; procedure, shortened: as §1
A549 = assay: Cytotoxicity against human A549 cells assessed as cell viability up to 420 uM after 120 hrs by MTT assay; assay type: cell-based; conditions: a549, 120 h
Procedure, shortened: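 A549 cells in DMEM with 10% heat-inactivated FBS were kept at 37 °C, 5% CO2. Cells were seeded at 30,000 per well for 4 h, then exposed to medium or varying compound concentrations (aqueous stock) for 120 h at 37 °C. MTT was added for 10 h, followed by SDS/DMF lysis for 10 h. Three experiments were run, analysed by one-way ANOVA with Dunnett's test.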

Prothrombin [12] = biological target: T1, Prothrombin (Homo sapiens, UniProt P00734); assay: Inhibition of recombinant wild type thrombin expressed in BHK cells assessed as spectrozyme TH hydrolysis at 0.25 to 12.5 mM after 10 mins; assay type: cell-based
[13] = Inhibition of recombinant thrombin Lys169Ala mutant expressed in BHK cells assessed as spectrozyme TH hydrolysis after 10 mins; assay type: cell-based; procedure, shortened: as §2
Prothrombin [14] = biological target: T1, Prothrombin; assay: Inhibition of recombinant wild type thrombin expressed in BHK cells assessed as spectrozyme TH hydrolysis after 10 mins; assay type: cell-based; procedure, shortened: as §2
Coagulation factor X = Coagulation factor X (Homo sapiens, UniProt P00742); assay: Inhibition of human plasma F10a assessed as spectrozyme TH hydrolysis after 10 mins
Procedure, shortened: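 Chromogenic assay of human plasma factor Xa (4 nM final) at 25 °C in 20 mM Tris-HCl pH 7.4, 100 mM NaCl, 2.5 mM CaCl2, 0.1% PEG 8000. Inhibitor dilutions (from 0.25–12.5 mM stocks) incubated with enzyme 10 min, then 1 mM Spectrozyme TH stock added. Initial rate at 405 nm gave fractional residual activity. Fitting the logistic equation yielded apparent IC50, Hill slope and efficacy ΔY.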

[15] = Inhibition of recombinant thrombin Arg175Ala mutant expressed in BHK cells assessed as spectrozyme TH hydrolysis after 10 mins; assay type: cell-based; procedure, shortened: as §2

Chain of Coagulation factor X (P00742 41-179 limits assumed): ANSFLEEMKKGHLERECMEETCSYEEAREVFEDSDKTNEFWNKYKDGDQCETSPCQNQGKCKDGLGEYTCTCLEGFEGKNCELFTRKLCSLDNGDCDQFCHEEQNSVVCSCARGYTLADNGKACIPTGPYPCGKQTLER
Chain of Coagulation factor X (P00742 235-488 limits assumed): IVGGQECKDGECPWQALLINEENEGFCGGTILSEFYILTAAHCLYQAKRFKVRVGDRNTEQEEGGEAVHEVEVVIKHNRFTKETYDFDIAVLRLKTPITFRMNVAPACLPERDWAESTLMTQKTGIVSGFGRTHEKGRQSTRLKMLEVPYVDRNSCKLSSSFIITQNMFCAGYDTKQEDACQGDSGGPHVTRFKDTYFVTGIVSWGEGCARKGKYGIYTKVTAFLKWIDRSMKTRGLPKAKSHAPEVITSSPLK

CO[C@H]1O[C@H](COS(=O)(=O)O)[C@@H](O[C@@H]2O[C@@H](C(=O)O)[C@@H](O[C@H]3O[C@H](COS(=O)(=O)O)[C@@H](O[C@@H]4O[C@H](C(=O)O)[C@@H](O[C@H]5O[C@H](COS(=O)(=O)O)[C@@H](O)[C@H](O)[C@H]5NS(=O)(=O)O)[C@H](O)[C@H]4O)[C@H](OS(=O)(=O)O)[C@H]3NS(=O)(=O)O)[C@H](O)[C@H]2OS(=O)(=O)O)[C@H](O)[C@H]1NS(=O)(=O)O
Activity (Homo sapiens [1]): 50 nM

CCOC(=O)c1c(C)oc2cc(OC(C)C)c(OCc3oc4cc(OC(C)C)c(OS(=O)(=O)O)cc4c3C(=O)OCC)cc12
IC50 [2]: 1.3 µM

COC(=O)c1c(C)oc2cc(OC)c(OCc3oc4cc(OC)c(OS(=O)(=O)O)cc4c3C(=O)OC)cc12
IC50 [2]: 31.9 µM

CCOC(=O)c1c(C)oc2cc(OC)c(OCc3oc4cc(OC)c(OS(=O)(=O)[O-])cc4c3C(=O)OCC)cc12.[Na+]
IC50 [2]: 6.2 µM | IC50 [3]: 3.7 µM | IC50 [4]: 8.8 µM | IC50 [5]: 36.1 µM | IC50 [6]: 7.9 µM | IC50 [7]: 4.9 µM | IC50 [8]: 2700 nM | inhibition (BHK): 70% | IC50 [9]: 5 µM | inhibition (Homo sapiens [10]): Active | IC50 [11]: 118 µM | Activity (A549): Non-toxic | inhibition (Prothrombin [12]): 30% | IC50 [13]: 4.9 µM | IC50 (Prothrombin [14]): 5.5 µM | IC50 (Coagulation factor X): > 300 µM | IC50 [15]: 4.9 µM

COc1cc2oc(C)c(C(=O)O)c2cc1OCc1oc2cc(OC)c(OS(=O)(=O)O)cc2c1C(=O)O
IC50 [2]: > 500 µM

COCCOC(=O)c1c(C)oc2cc(OC)c(OCc3oc4cc(OC)c(OS(=O)(=O)O)cc4c3C(=O)OCCOC)cc12
IC50 [2]: 16.9 µM

CCOC(=O)c1c(C)oc2cc(OCC)c(OCc3oc4cc(OCC)c(OS(=O)(=O)O)cc4c3C(=O)OCC)cc12
IC50 [2]: 4.5 µM
